Measured values published in PubChem BioAssay AID588322 (Southern Research Specialized Biocontainment Screening …, 2011).
Activity calls are given as the source filed them.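 The calls were made as follows: active = compound blocking phage lysis by over 30% at some tested dose and judged capsule specific; inactive = the rest.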

Test system: E. coli EV36 T7 phage lysis, OD600 3 h
Experiment: capsule-loss sensitization to T7 lysis – T7 phage, set 5, selectivity assay for bacterial capsule biogenesis inhibitors, dose response (AID 588322)
Conditions: not given
Procedure, shortened: (§1)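 material = Escherichia coli EV36, a K1:K-12 hybrid strain | medium = LB broth culture medium | probe or stimulus = T7 phage added after compound pre-incubation | incubation = 1.5 h compound at 37 °C, then 3 h post-infection | detection = OD600 absorbance at 3 h post-infection | read-out basis = Capsule-loss-dependent T7 phage lysis judged from culture OD600 | repeats = quadruplicate per concentration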

Structure (SMILES)	IC50
O=C(Nc1cc(-c2ccccc2)sc1C(=O)O)c1ccc2c(c1)OCCO2	12.7 µM (inactive)
O=C(Nc1cc(-c2ccccc2)sc1C(=O)O)c1ccc(Br)o1	8.13 µM (inactive)
O=C(O)c1sc(-c2ccccc2)cc1NC(=O)C1CCCCC1	55 µM (inactive)
O=C(O)c1sc(-c2ccccc2)cc1NC(=O)C1CCCC1	57.4 µM (inactive)
O=C(Nc1cc(-c2ccccc2)sc1C(=O)O)c1cccc(F)c1	29.4 µM (inactive)
CCOc1ccc(-c2cc(NC(=O)c3cccc(Cl)c3)c(C(=O)O)s2)cc1	4.25 µM (inactive)
Cc1c(C(=O)Nc2cc(-c3ccccc3)sc2C(=O)O)oc2ccccc12	30.1 µM (inactive)
O=C(Nc1cc(-c2ccccc2)sc1C(=O)O)c1cccs1	7.11 µM (inactive)
CCOc1ccc(-c2cc(NC(=O)c3ccc(OC)c(OC)c3)c(C(=O)O)s2)cc1	7.72 µM (inactive)
O=C(Nc1cc(-c2ccccc2)sc1C(=O)O)c1cc2ccccc2o1	7.11 µM (inactive)
O=C(Nc1cc(-c2ccccc2)sc1C(=O)O)c1cc(Cl)c2c(c1)OCCO2	16 µM (inactive)
Cc1ccc(C(=O)Nc2cc(-c3ccccc3)sc2C(=O)O)s1	41.7 µM (inactive)
CCOc1ccc(-c2cc(NC(=O)c3c(F)cccc3F)c(C(=O)O)s2)cc1	0.71 µM (inactive)
O=C(Nc1cc(-c2ccccc2)sc1C(=O)O)c1ccc(Cl)s1	15 µM (inactive)
O=C(Nc1cc(-c2ccccc2)sc1C(=O)O)c1cccc(Cl)c1	33.4 µM (inactive)

Test system: not listed separately
Experiment: as above
Conditions: E. coli EV36 T7 phage lysis, OD600 3 h; at 100 µM (top of the series)
Procedure, shortened: as §1

Structure (SMILES)	cell growth (A600 at 3 h p.i., % of EV36+DMSO+T7 control); lower = more lysis
CCOc1ccc(-c2cc(NC(=O)c3c(F)cccc3F)c(C(=O)OC)s2)cc1	114% (inactive)
Cc1onc(-c2ccccc2)c1C(=O)Nc1cc(-c2ccccc2)sc1C(=O)O	104% (inactive)
COC(=O)c1sc(-c2ccccc2)cc1NC(=O)c1c(F)cccc1F	111% (inactive)
